Results: ChEMBL document CHEMBL1142267, “Optimization of alpha-ketooxazole inhibitors of fatty acid amide hydrolase” (J Med Chem, 2008)

Assays:
[1] = target: T1, Fatty-acid amide hydrolase 1 (Rattus norvegicus, UniProt P97612); assay: Inhibition of rat recombinant FAAH expressed in Escherichia coli
T1 sequence (P97612 whole entry): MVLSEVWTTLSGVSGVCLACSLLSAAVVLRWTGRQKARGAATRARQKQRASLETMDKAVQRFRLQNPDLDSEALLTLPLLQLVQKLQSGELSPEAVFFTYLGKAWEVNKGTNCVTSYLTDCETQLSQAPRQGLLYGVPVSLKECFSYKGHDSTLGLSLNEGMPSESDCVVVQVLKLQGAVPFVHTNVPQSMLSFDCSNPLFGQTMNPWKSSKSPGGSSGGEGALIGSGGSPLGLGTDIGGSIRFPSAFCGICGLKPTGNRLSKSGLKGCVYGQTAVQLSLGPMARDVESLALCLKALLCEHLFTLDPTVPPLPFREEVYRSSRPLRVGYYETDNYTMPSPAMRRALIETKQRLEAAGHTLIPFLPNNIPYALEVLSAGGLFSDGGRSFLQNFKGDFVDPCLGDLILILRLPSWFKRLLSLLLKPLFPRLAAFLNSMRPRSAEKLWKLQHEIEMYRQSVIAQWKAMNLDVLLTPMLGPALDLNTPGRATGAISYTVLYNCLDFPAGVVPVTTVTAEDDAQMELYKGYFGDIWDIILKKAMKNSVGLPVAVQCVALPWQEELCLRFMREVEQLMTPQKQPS

[2] = target: T2, Fatty-acid amide hydrolase 1 (Homo sapiens, UniProt O00519); assay: Inhibition of human recombinant FAAH expressed COS7 cells; type: cell-based, COS-7
T2 sequence (O00519 whole entry): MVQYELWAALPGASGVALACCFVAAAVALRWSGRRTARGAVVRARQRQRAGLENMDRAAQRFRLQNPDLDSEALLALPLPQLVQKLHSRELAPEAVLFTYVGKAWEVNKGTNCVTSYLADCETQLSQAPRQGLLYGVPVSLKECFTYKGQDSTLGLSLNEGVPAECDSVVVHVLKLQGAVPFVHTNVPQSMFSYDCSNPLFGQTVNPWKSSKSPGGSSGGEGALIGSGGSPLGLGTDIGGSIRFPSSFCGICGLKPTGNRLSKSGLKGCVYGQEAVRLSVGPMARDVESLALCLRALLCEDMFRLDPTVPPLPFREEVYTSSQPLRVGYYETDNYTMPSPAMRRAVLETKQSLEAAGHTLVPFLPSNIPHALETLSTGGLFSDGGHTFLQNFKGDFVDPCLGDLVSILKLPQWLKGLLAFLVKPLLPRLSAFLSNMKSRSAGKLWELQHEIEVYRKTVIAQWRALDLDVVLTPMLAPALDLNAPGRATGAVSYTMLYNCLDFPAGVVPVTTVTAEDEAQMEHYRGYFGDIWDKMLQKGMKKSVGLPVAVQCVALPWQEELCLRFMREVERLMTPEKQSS
How it was run: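 Enzyme source was solubilized membrane lysate of COS-7 cells transiently transfected with full-length human FAAH cDNA. Substrate 10 µM 14C-oleamide in pH 9.0 Tris/EDTA/glycerol/Triton X-100/Hepes buffer at room temperature, with three inhibitor concentrations. Reactions quenched in 0.1 N HCl at three time points, then EtOAc extraction and TLC of oleamide versus oleic acid. Ki from Dixon plot.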

Liver carboxylesterase 1 = target: T3, Liver carboxylesterase 1 (Homo sapiens, UniProt P23141)
T3 sequence (P23141 whole entry): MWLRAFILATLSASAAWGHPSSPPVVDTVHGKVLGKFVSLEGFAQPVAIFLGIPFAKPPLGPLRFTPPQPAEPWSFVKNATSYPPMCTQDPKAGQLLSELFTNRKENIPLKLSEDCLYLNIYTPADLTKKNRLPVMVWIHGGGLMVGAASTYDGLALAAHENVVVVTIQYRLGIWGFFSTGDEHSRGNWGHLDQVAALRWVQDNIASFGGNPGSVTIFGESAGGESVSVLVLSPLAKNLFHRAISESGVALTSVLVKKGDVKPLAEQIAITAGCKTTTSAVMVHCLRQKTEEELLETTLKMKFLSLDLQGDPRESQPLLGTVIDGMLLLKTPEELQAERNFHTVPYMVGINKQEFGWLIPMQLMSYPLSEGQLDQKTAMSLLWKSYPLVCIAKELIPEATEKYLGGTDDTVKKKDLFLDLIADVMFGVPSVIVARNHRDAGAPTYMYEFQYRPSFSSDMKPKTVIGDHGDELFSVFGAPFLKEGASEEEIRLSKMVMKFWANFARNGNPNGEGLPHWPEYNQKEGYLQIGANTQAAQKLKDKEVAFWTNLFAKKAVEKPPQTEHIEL

[3] = target: T4, Neutral cholesterol ester hydrolase 1 (Homo sapiens, UniProt Q6PIU2); assay: Inhibition of KIAA1363
T4 sequence (Q6PIU2 whole entry): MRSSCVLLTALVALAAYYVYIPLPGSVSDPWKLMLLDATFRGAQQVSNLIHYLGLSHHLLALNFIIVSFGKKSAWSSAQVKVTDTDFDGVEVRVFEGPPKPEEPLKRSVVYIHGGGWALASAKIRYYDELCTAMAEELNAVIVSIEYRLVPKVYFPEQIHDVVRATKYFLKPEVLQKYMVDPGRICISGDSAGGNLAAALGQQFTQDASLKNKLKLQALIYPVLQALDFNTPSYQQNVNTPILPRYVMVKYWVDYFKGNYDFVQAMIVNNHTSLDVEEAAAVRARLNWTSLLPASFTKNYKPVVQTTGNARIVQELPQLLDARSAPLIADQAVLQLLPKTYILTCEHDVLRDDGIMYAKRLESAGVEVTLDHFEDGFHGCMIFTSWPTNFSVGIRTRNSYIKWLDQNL

[4] = Selectivity for rat recombinant FAAH over KIAA1363
[5] = Selectivity for rat recombinant FAAH over TGH
[6] = target: T2, Fatty-acid amide hydrolase 1
[7] = Selectivity for TGH over rat recombinant FAAH

Compound | IC50 [1] [nM] | Ki [1] [nM] | Ki [2] [nM] | IC50 (Liver carboxylesterase 1) [nM] | IC50 [3] [nM] | Ratio IC50 [4] | Selectivity ratio [4] | Ratio IC50 [5] | Ki [6] [nM] | Selectivity ratio [7]
O=C(CCc1ccc(-c2ccccc2)cc1)c1ncco1 | 180 | 16 | – | 4.5 | > 100000 | > 550 | – | 0.025 | – | 1
O=C(CCc1ccc(COc2ccccc2)cc1)c1ncc(C(F)(F)F)o1 | – | 0.8 | 0.67 | – | – | – | – | – | – | –
O=C(CCc1ccc(Oc2ccccc2)cc1)c1ncco1 | 500 | 77 | – | 30 | > 100000 | > 200 | – | 0.06 | – | 1
O=C(CCc1ccc(Oc2ccccc2)cc1)c1ncc(C(F)(F)F)o1 | – | 2 | 1 | – | – | – | – | – | – | –

Continued, values first:

IC50 [1] [nM] | Ki [1] [nM] | Ki [2] [nM] | IC50 (Liver carboxylesterase 1) [nM] | IC50 [3] [nM] | Ratio IC50 [4] | Selectivity ratio [4] | Ratio IC50 [5] | Ki [6] [nM] | Selectivity ratio [7] | Compound
2 | 0.5 | 0.51 | 100 | 19000 | 9500 | > 1000 | 50 | – | – | N#Cc1cnc(C(=O)CCc2ccc(COc3ccccc3)cc2)o1
5 | 0.8 | 0.85 | 16 | 20000 | 4000 | > 1000 | 3 | – | – | N#Cc1cnc(C(=O)CCc2ccc(Oc3ccccc3)cc2)o1
– | – | – | – | – | – | – | – | 100 | – | CCCCCCCC/C=C\CCCCCCCC(=O)c1ncco1
270 | 25 | – | 270 | > 100000 | > 370 | – | 1 | – | 1 | O=C(CCc1ccc(COc2ccccc2)cc1)c1ncco1
